Source: PubChem BioAssay (Broad Institute)
Rows were chosen to be rich in hits. Some 1.9% of all compounds tested hit in one or more screens of this group.
XiGFP reactiv: activators of X-chromosome reactivation in mouse fibroblasts; XiGFP mouse fibroblasts, % GFP-positive cells imaging, 3 d; cells co-treated with 5-aza-dC sensitizer; scaled so ellipticine positive control = 100%; activation, % at 7.58 µM; actives 0.055% (n = 360,000); AID 743238;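 active = mean normalized replicate activation at least 10% and every replicate at or above 10%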
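Schedule: 3 d treatment, 15 min room-temperature fixation; system: 68-5-11 XiGFP fibroblast line; buffer or medium: DMEM plus 5-aza-dC sensitizer; control set: ellipticine 6 µM positive control; compound: one concentration, pinned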
FN deposition inh: fibronectin deposition inhibition | AH1F fibroblasts, Alexa488-fibronectin deposition fluorescence, overnight | inhibition, % at 12.6 µM | actives 0.086% (n = 350,000) | AID 743247;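 active = mean inhibition across replicates of 30% or more, regardless of how many single replicates reach that level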
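material = AH1F fibroblast monolayer depositing Alexa488-labelled fibronectin into matrix | amount = 10000 AH1F cells/well | buffer or medium = DMEM plus 2% serum, read in PBS | incubation = 1 h cell adhesion before compound, then overnight fibronectin incubation | detection = fluorescence at 485 nm excitation, 525 nm emission | evaluation = percent inhibition as loss of matrix-bound fibronectin fluorescence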
PGC1a acetyl inh: modulators of PGC1a acetylation; U2OS PGC1a acetylation, AlphaScreen anti-acetyl-lysine; with virally co-expressed GCN5 acetyltransferase; actives 0.17% (n = 350,000); inhibition, % at 15.6 µM;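 active = every replicate shows inhibition of at least 40%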
CFTR F508del cor: CFTR F508del correction in bronchial cells; AID 720511; CFBE cells, YFP halide quenching; stimulated with forskolin plus potentiator P3; % fluorescence drop versus neutral controls; activity (quench increase), % at 7.58 µM; actives 0.36% (n = 350,000);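 active = mean added fluorescence quench of at least 8% versus neutral control, with both replicates also reaching 8%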;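 also: cells transiently co-express mutant CFTR-F508del with the halide-sensitive YFP; corrector assay measuring rescue of mutant channel to the surface after 24 h compound exposure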
DENV2 CPE: protects cells from dengue virus 2 cytopathic effect | CPE inhibition, % at 9.99 µM | actives 1.7% (n = 350,000) | DENV2-infected cells, cytopathic effect rescue, plate reader; in the data active = CPE inhibition above about 20%, passing the limit was not always enough; tested in BHK-21 cells
Cneo AK release: causes C. neoformans cell lysis. adenylate kinase release luminescence, 4 h; normalised: neutral wells 0, clomiphene wells 100. lysis activity, % at 15 µM. actives 0.2% (n = 360,000). AID 651654;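 active = mean lysis activity across replicates of at least 80%, whatever share of replicates individually reach that level; inactive = mean lysis activity below 80%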
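Assay system: C. neoformans cells. Amount: yeast cell density of 5 × 10^6 cells/mL. Technique: AK luminescence. Buffer or medium: YPD. Times: static 4 h at 37 °C with compound, 1 h detection. Dosing: single-point compound dose. Read-out: lysis from increased AK signal.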
Hits are given with their value; - = inactive; ? = inconclusive; . = no result given.

SMILES	XiGFP reactiv	FN deposition inh	PGC1a acetyl inh	CFTR F508del cor	DENV2 CPE	Cneo AK release
CCN(Cc1ccncc1)C(=O)c1ccco1	-	.	-	-	25.5	-
C[C@@H]1CN([C@@H](C)CO)C(=O)c2cc(-c3ccc(C#N)cc3)cnc2O[C@@H]1CN(C)C(=O)Nc1ccc(F)cc1	-	-	-	-	-	91.7
CN(CC(=O)Nc1c(Cl)cccc1Cl)C(=O)c1ccc(NS(=O)(=O)c2ccc3[nH]c(=O)[nH]c3c2)cc1	-	-	-	-	40	-
CO[C@H]1CN(C)C(=O)c2ccc(NC(=O)NC(C)C)cc2OC[C@H](C)N(S(C)(=O)=O)C[C@@H]1C	-	-	.	.	.	.
C[C@H](CO)N1C[C@H](C)[C@@H](CN(C)Cc2ccc(C(F)(F)F)cc2)Oc2ccc(NS(C)(=O)=O)cc2CC1=O	-	-	-	-	-	-
CCc1cccc(OCCN2CCCC2)c1	-	-	-	.	50.5	.
CC(=O)N/C(=C\c1ccccc1)C(=O)OCC(=O)c1ccccc1	-	-	.	-	-	-
CCN(C(=O)COC(=O)c1cc2c(s1)CCCCC2)C1CCS(=O)(=O)C1 (stereo not drawn)	-	-	-	-	60	-
O=C(C[C@H]1CC[C@@H]2[C@H](COC[C@@H](O)CN2S(=O)(=O)c2cccc(Cl)c2)O1)NC1CCCC1	-	-	-	-	-	-
Cc1[nH]c(=O)c(C#N)c(C)c1CCC(=O)NCc1cccc(C(F)(F)F)c1	-	-	.	-	28	-
CN(C)c1ccc(Sc2ccc3nc(N)nc(N)c3c2)cc1	-	-	46	-	-	-
C/C=C/c1ccc2c(c1)O[C@@H](CN(C)C(=O)C1CC1)[C@H](C)CN([C@@H](C)CO)S2(=O)=O	-	-	-	-	.	.
COc1ccccc1C(=O)Nc1ccc2c(c1)C(=O)N(C)C[C@H](OC)[C@@H](C)CN(CC1CC1)[C@@H](C)CO2	-	-	-	-	?	96
C[C@@H]1CN([C@@H](C)CO)C(=O)c2cc(C3=CCCC3)cnc2O[C@H]1CN(C)Cc1ccccn1	-	.	-	-	-	-
COCC(=O)Nc1ccc2c(c1)C(=O)N(C)C[C@H](OC)[C@H](C)CN(C(=O)c1ccccn1)[C@H](C)CO2	-	-	-	-	31	-
C[C@H](CO)N1C[C@H](C)[C@H](CN(C)Cc2ccc(C(F)(F)F)cc2)Oc2ccc(NC(=O)Nc3ccc(C(F)(F)F)cc3)cc2CC1=O	-	.	-	-	63	-
C[C@@H]1C=C(C(=O)N2CCN(Cc3ccc4c(c3)OCO4)CC2)O[C@H](OCCCCO)C1	-	-	.	-	21.4	-
S=C(NC1CC1)N1CCCc2ccccc21	-	.	.	-	53.7	-
COc1ccc(NC(=O)N(C)C[C@@H]2OCCCC[C@@H](C)Oc3ccc(NC(=O)c4ccncc4)cc3C(=O)N([C@H](C)CO)C[C@H]2C)cc1	-	-	-	-	20.3	-
CCOc1ccc(NCC(=O)c2ccc(C)cc2)cc1	-	-	-	-	-	.
N#Cc1ccc(-c2ccc([C@H]3[C@H](CO)N4CCCCN(C(=O)Nc5ccc(F)cc5)C[C@@H]34)cc2)cc1	-	.	-	-	48.7	-
C[C@@H]1CN([C@H](C)CO)S(=O)(=O)c2ccc(C3=CCCCC3)cc2O[C@@H]1CN(C)Cc1ccncc1	-	.	-	-	-	-
Brc1cccc(OCCN2CCCCC2)c1	.	-	.	.	.	.
C[C@H]1CN([C@@H](C)CO)C(=O)CCCn2nncc2CO[C@@H]1CN(C)C(=O)C1CCCCC1	-	-	-	-	-	-
COc1ccccc1NC(=O)N[C@@H]1CC[C@H](CCNS(=O)(=O)c2ccc(C)cc2)O[C@H]1CO	-	.	.	-	-	.
Cc1ccc(S(=O)(=O)N(C)C[C@H]2Oc3c(NS(=O)(=O)c4cn(C)cn4)cccc3C(=O)N([C@@H](C)CO)C[C@@H]2C)cc1	-	.	-	-	.	.
O=C(C[C@H]1CC[C@H]2NC[C@H](O)COC[C@@H]2O1)NCCc1ccccc1	-	-	-	-	36	-
